# According to ChEMBL document CHEMBL1121540, “Synthesis and antibacterial activity of new 1-oxa-1-dethiacephalosporins” (1980):
# Legend:
# Type in all cases: functional
# Klebsiella pneumoniae = assay: In vitro minimum inhibitory concentration (MIC) against Klebsiella pneumonia 12
# Summary of the method: (§1)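 Agar dilution on heart infusion agar; the MIC is read as the lowest concentration that inhibits growth of the strain.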
# Serratia marcescens = assay: In vitro minimum inhibitory concentration (MIC) against Serratia marcescens.; summary of the method: as §1
# Proteus mirabilis = assay: In vitro minimum inhibitory concentration (MIC) against Proteus mirabilis 1; summary of the method: as §1
# Escherichia coli = assay: In vitro minimum inhibitory concentration (MIC) against NIHJ JC-2 strain of Escherichia coli; summary of the method: as §1
# Staphylococcus aureus = assay: In vitro minimum inhibitory concentration (MIC) against 209P JC-1 strain of Staphylococcus aureus; summary of the method: as §1
# Bacillus subtilis = assay: In vitro minimum inhibitory concentration (MIC) against ATCC 6633 strain of Bacillus subtilis; summary of the method: as §1
# Pseudomonas aeruginosa = assay: In vitro minimum inhibitory concentration (MIC) against NCTC 10490 strain of Pseudomonas aeruginosa; summary of the method: as §1
MIC (Klebsiella pneumoniae) [µg/mL],MIC (Serratia marcescens) [µg/mL],MIC (Proteus mirabilis) [µg/mL],MIC (Escherichia coli) [µg/mL],MIC (Staphylococcus aureus) [µg/mL],MIC (Bacillus subtilis) [µg/mL],MIC (Pseudomonas aeruginosa) [µg/mL],Structure (SMILES)
0.78,100,0.2,0.2,25,100,800,CO/N=C(\C(=O)N[C@@H]1C(=O)N2C(C(=O)O)=CCO[C@H]12)c1csc(N)n1
1.56,100,0.1,3.13,6.25,100,50,C=CCO/N=C(\C(=O)N[C@@H]1C(=O)N2C(C(=O)O)=CCO[C@H]12)c1csc(N)n1
0.2,100,0.1,1.56,12.5,25,400,C#CCO/N=C(\C(=O)N[C@@H]1C(=O)N2C(C(=O)O)=CCO[C@H]12)c1csc(N)n1
1.56,100,3.13,6.25,12.5,100,800,CO/N=C(/C(=O)N[C@@H]1C(=O)N2C(C(=O)O)=CCO[C@H]12)c1csc(N)n1
0.78,25,0.2,0.78,12.5,50,12.5,CC(C)O/N=C(\C(=O)N[C@@H]1C(=O)N2C(C(=O)O)=CCO[C@H]12)c1csc(N)n1
3.13,100,0.78,0.78,12.5,50,12.5,CCCCO/N=C(\C(=O)N[C@@H]1C(=O)N2C(C(=O)O)=CCO[C@H]12)c1csc(N)n1
12.5,100,6.25,25,1.56,25,800,CO/N=C(\C(=O)N[C@@H]1C(=O)N2C(C(=O)O)=CCO[C@H]12)c1ccccc1
0.1,12.5,0.05,0.1,6.25,50,3.13,CCO/N=C(\C(=O)N[C@@H]1C(=O)N2C(C(=O)O)=CCO[C@H]12)c1csc(N)n1
1.56,100,0.78,6.25,12.5,50,800,CO/N=C(\C(=O)N[C@@H]1C(=O)N2C(C(=O)O)=CCO[C@H]12)c1ccco1
0.05,50,0.025,0.05,6.25,25,25,CO/N=C(\C(=O)N[C@@H]1C(=O)N2C(C(=O)O)=CCS[C@H]12)c1csc(N)n1 [CEFTIZOXIME]
